Experimental data reported in ChEMBL document CHEMBL1154352, “Toll-like receptor 7 selective synthetic oligoribonucleotide agonists: synthesis and structure-activity relationship studies” (J Med Chem, 2009).
Active and inactive are the calls of the source. The rule behind the calls is not given here.

Experiments:
[1] = Metabolic stability in human serum assessed as full length product remaining after 10 mins by HPLC; format: ADME, cell-free; conditions: read-out: Stability
In short: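 About 0.5 A260 units compound in 1% human serum in PBS, 37 °C; aliquot taken at 10 min, analysed by anion-exchange HPLC for percent intact full-length product.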

[2] = target: T1, Toll-like receptor 8 (Homo sapiens) (UniProt Q9NR97); assay: Activation of human TLR8 expressed in HEK293XL assessed as fold induction of NF-kappaB activity at 50 ug/ml after 18 hrs by reporter gene assay relative to control
T1 sequence (whole entry): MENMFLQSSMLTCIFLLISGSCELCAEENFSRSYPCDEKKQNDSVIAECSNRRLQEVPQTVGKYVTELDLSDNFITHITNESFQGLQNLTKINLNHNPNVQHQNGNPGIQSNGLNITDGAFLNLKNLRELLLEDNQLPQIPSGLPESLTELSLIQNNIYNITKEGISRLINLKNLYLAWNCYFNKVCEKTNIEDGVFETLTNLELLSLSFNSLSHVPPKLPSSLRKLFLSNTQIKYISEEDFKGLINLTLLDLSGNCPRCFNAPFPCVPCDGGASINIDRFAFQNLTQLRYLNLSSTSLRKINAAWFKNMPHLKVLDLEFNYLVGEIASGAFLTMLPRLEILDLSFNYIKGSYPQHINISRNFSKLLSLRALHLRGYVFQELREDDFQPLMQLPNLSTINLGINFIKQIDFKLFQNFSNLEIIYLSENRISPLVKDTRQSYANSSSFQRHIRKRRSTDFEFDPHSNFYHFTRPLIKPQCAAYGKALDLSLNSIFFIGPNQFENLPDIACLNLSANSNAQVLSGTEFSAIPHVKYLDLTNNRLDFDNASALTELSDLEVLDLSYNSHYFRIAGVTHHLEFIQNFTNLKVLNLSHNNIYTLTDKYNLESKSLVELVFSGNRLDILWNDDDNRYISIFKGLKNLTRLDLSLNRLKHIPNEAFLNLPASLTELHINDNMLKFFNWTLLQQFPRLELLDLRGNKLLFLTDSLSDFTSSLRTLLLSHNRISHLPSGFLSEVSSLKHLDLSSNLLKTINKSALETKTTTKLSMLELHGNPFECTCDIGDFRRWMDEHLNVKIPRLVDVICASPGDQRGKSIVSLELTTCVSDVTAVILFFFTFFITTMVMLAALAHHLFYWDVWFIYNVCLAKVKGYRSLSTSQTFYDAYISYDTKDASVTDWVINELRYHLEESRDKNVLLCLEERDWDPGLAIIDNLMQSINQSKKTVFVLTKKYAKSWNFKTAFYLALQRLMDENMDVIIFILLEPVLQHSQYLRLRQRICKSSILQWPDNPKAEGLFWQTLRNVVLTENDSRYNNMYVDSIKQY
In short: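 HEK293 cells stably expressing human TLR7 or TLR8, transiently transfected with SEAP reporter plasmid; medium replaced, SIMRA compounds added, 18 h incubation. Supernatant SEAP measured by QuantiBlue; expressed as fold increase in NF-κB activity over PBS control. Tabulated data at 50 μg/mL, representative of three independent experiments.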

[3] = target: Toll-like receptor 3 (Homo sapiens) (UniProt O15455); assay: Activation of human TLR3 expressed in HEK293 assessed as induction of NF-kappaB activity reporter gene assay; format: cell-based
Sequence of Toll-like receptor 3 (Homo sapiens) (O15455 whole entry): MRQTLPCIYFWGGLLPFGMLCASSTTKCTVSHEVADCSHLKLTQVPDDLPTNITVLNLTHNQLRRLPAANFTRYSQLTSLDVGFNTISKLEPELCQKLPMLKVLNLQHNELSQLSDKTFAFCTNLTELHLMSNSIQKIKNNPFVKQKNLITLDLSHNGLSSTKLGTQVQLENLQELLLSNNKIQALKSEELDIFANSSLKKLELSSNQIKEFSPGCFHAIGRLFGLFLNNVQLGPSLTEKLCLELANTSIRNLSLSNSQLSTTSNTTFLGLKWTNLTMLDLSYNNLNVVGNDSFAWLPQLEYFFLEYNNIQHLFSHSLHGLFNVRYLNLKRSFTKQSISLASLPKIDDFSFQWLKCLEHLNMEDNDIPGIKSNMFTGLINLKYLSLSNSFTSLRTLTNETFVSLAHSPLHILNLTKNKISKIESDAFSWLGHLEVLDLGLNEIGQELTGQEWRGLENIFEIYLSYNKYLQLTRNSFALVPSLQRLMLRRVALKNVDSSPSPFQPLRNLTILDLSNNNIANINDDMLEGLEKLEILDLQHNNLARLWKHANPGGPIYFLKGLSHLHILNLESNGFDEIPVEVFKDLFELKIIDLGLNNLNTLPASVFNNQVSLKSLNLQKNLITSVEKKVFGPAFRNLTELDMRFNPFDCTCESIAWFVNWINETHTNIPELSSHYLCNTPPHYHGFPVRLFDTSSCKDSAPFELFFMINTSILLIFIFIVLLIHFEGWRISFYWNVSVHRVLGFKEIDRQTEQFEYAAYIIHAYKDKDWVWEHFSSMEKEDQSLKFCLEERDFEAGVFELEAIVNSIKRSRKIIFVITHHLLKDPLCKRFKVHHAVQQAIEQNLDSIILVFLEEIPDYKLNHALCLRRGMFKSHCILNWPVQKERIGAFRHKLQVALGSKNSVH

Compound | remaining at 10 min [1] | fold change (FC) [2] | Activity [3]
Nc1ccn([C@@H]2O[C@H](COP(=O)(S)O[C@H]3[C@@H](O)[C@H](n4cnc5c(N)ncnc54)O[C@@H]3COP(=O)(S)O[C@H]3[C@@H](O)[C@H](n4cnc5c(N)ncnc54)O[C@@H]3CO)[C@@H](OP(=O)(S)OC[C@H]3O[C@@H](n4ccc(=O)[nH]c4=O)[C@H](O)[C@@H]3OP(=O)(S)OC[C@H]3O[C@@H](n4ccc5c(=O)[nH]c(N)nc54)[C@H](O)[C@@H]3OP(=O)(S)OC[C@H]3O[C@@H](n4cnc5c(N)ncnc54)[C@H](O)[C@@H]3OP(=O)(S)OC[C@H]3O[C@@H](n4cnc5c(N)ncnc54)[C@H](O)[C@@H]3OP(=O)(S)OC[C@H]3O[C@@H](n4ccc5c(=O)[nH]c(N)nc54)[C@H](O)[C@@H]3OP(=O)(S)OC[C@H]3O[C@@H](n4ccc(N)nc4=O)[C@H](O)[C@@H]3OP(=O)(S)OC[C@H]3O[C@@H](n4ccc(=O)[nH]c4=O)[C@H](O)[C@@H]3OP(=O)(S)OC[C@H]3O[C@@H](n4ccc5c(=O)[nH]c(N)nc54)[C@H](O)[C@@H]3OP(=O)(S)OCC(O)COP(=O)(S)O[C@H]3[C@@H](O)[C@H](n4ccc5c(=O)[nH]c(N)nc54)O[C@@H]3COP(=O)(S)O[C@H]3[C@@H](O)[C@H](n4ccc(=O)[nH]c4=O)O[C@@H]3COP(=O)(S)O[C@H]3[C@@H](O)[C@H](n4ccc(N)nc4=O)O[C@@H]3COP(=O)(S)O[C@H]3[C@@H](O)[C@H](n4ccc5c(=O)[nH]c(N)nc54)O[C@@H]3COP(=O)(S)O[C@H]3[C@@H](O)[C@H](n4cnc5c(N)ncnc54)O[C@@H]3COP(=O)(S)O[C@H]3[C@@H](O)[C@H](n4cnc5c(N)ncnc54)O[C@@H]3COP(=O)(S)O[C@H]3[C@@H](O)[C@H](n4ccc5c(=O)[nH]c(N)nc54)O[C@@H]3COP(=O)(S)O[C@H]3[C@@H](O)[C@H](n4ccc(=O)[nH]c4=O)O[C@@H]3COP(=O)(S)O[C@H]3[C@@H](O)[C@H](n4ccc(N)nc4=O)O[C@@H]3COP(=O)(S)O[C@H]3[C@@H](O)[C@H](n4cnc5c(N)ncnc54)O[C@@H]3COP(=O)(S)O[C@H]3[C@@H](O)[C@H](n4cnc5c(N)ncnc54)O[C@@H]3CO)[C@H]2O)c(=O)n1 (some centres undefined) | 76% | 0.6 | inactive
Nc1ccn([C@@H]2O[C@H](COP(=O)(S)O[C@H]3[C@@H](O)[C@H](n4ccc5c(=O)[nH]c(N)nc54)O[C@@H]3CO[C@H]3[C@@H](O)[C@H](n4cnc5c(N)ncnc54)O[C@@H]3COP(=O)(S)O[C@H]3[C@@H](O)[C@H](n4ccc5c(=O)[nH]c(N)nc54)O[C@@H]3COP(=O)(S)O[C@H]3[C@@H](O)[C@H](n4ccc(=O)[nH]c4=O)O[C@@H]3COP(=O)(S)O[C@H]3[C@@H](O)[C@H](n4ccc(N)nc4=O)O[C@@H]3COP(=O)(S)O[C@H]3[C@@H](O)[C@H](n4ccc5c(=O)[nH]c(N)nc54)O[C@@H]3COP(=O)(S)O[C@H]3[C@@H](O)[C@H](n4ccc(=O)[nH]c4=O)O[C@@H]3COP(=O)(S)O[C@H]3[C@@H](O)[C@H](n4ccc(=O)[nH]c4=O)O[C@@H]3CO)[C@@H](OP(=O)(S)OC[C@H]3O[C@@H](n4ccc(=O)[nH]c4=O)[C@H](O)[C@@H]3OP(=O)(S)OC[C@H]3O[C@@H](n4ccc(=O)[nH]c4=O)[C@H](O)[C@@H]3OP(=O)(S)OCC(O)COP(=O)(S)O[C@H]3[C@@H](O)[C@H](n4ccc(=O)[nH]c4=O)O[C@@H]3COP(=O)(S)O[C@H]3[C@@H](O)[C@H](n4ccc(=O)[nH]c4=O)O[C@@H]3COP(=O)(S)O[C@H]3[C@@H](O)[C@H](n4ccc(N)nc4=O)O[C@@H]3COP(=O)(S)O[C@H]3[C@@H](O)[C@H](n4ccc5c(=O)[nH]c(N)nc54)O[C@@H]3CO[C@H]3[C@@H](O)[C@H](n4cnc5c(N)ncnc54)O[C@@H]3COP(=O)(S)O[C@H]3[C@@H](O)[C@H](n4ccc5c(=O)[nH]c(N)nc54)O[C@@H]3COP(=O)(S)O[C@H]3[C@@H](O)[C@H](n4ccc(=O)[nH]c4=O)O[C@@H]3COP(=O)(S)O[C@H]3[C@@H](O)[C@H](n4ccc(N)nc4=O)O[C@@H]3COP(=O)(S)O[C@H]3[C@@H](O)[C@H](n4ccc5c(=O)[nH]c(N)nc54)O[C@@H]3COP(=O)(S)O[C@H]3[C@@H](O)[C@H](n4ccc(=O)[nH]c4=O)O[C@@H]3COP(=O)(S)O[C@H]3[C@@H](O)[C@H](n4ccc(=O)[nH]c4=O)O[C@@H]3CO)[C@H]2O)c(=O)n1 (some centres undefined) | 83% | 0.4 | inactive
Nc1ccn([C@@H]2O[C@H](CO)[C@@H](OP(=O)(S)OC[C@H]3O[C@@H](n4ccc(=O)[nH]c4=O)[C@H](O)[C@@H]3OP(=O)(S)OC[C@H]3O[C@@H](n4ccc5c(=O)[nH]c(N)nc54)[C@H](O)[C@@H]3OP(=O)(S)OC[C@H]3O[C@@H](n4cnc5c(N)ncnc54)[C@H](O)[C@@H]3OP(=O)(S)OC[C@H]3O[C@@H](n4ccc5c(=O)[nH]c(N)nc54)[C@H](O)[C@@H]3OP(=O)(S)OC[C@H]3O[C@@H](n4cnc5c(N)ncnc54)[C@H](O)[C@@H]3OP(=O)(S)OC[C@H]3O[C@@H](n4cnc5c(N)ncnc54)[C@H](O)[C@@H]3OP(=O)(S)OC[C@H]3O[C@@H](n4ccc5c(=O)[nH]c(N)nc54)[C@H](O)[C@@H]3OP(=O)(S)OC[C@H]3O[C@@H](n4ccc(N)nc4=O)[C@H](O)[C@@H]3OP(=O)(S)OC[C@H]3O[C@@H](n4ccc(=O)[nH]c4=O)[C@H](O)[C@@H]3OP(=O)(S)OC[C@H]3O[C@@H](n4ccc(=O)[nH]c4=O)[C@H](O)[C@@H]3OP(=O)(S)OCC(O)COP(=O)(S)O[C@H]3[C@@H](O)[C@H](n4ccc(=O)[nH]c4=O)O[C@@H]3COP(=O)(S)O[C@H]3[C@@H](O)[C@H](n4ccc(=O)[nH]c4=O)O[C@@H]3COP(=O)(S)O[C@H]3[C@@H](O)[C@H](n4ccc(N)nc4=O)O[C@@H]3COP(=O)(S)O[C@H]3[C@@H](O)[C@H](n4ccc5c(=O)[nH]c(N)nc54)O[C@@H]3COP(=O)(S)O[C@H]3[C@@H](O)[C@H](n4cnc5c(N)ncnc54)O[C@@H]3COP(=O)(S)O[C@H]3[C@@H](O)[C@H](n4cnc5c(N)ncnc54)O[C@@H]3COP(=O)(S)O[C@H]3[C@@H](O)[C@H](n4ccc5c(=O)[nH]c(N)nc54)O[C@@H]3COP(=O)(S)O[C@H]3[C@@H](O)[C@H](n4cnc5c(N)ncnc54)O[C@@H]3COP(=O)(S)O[C@H]3[C@@H](O)[C@H](n4ccc5c(=O)[nH]c(N)nc54)O[C@@H]3COP(=O)(S)O[C@H]3[C@@H](O)[C@H](n4ccc(=O)[nH]c4=O)O[C@@H]3COP(=O)(S)O[C@H]3[C@@H](O)[C@H](n4ccc(N)nc4=O)O[C@@H]3CO)[C@H]2O)c(=O)n1 (some centres undefined) | 72% | 0.4 | inactive
